ChEMBL document CHEMBL3525944, “Nonlinear pharmacokinetics of 5-methoxy-N,N-dimethyltryptamine in mice” (Drug Metab Dispos, 2011)

What was measured:
[1] = Half life in CYP2D6-humanized transgenic FVB/N mouse at 2 mg/kg, iv by LC-MS/MS analysis; assay type: ADME, organism-based; design: dose 2 mg/kg, route intravenous; settings: in vivo
Mus musculus [2] = test: AUC (0 to infinity) in CYP2D6-humanized transgenic FVB/N mouse at 10 mg/kg, iv by LC-MS/MS analysis; assay type: ADME, organism-based, Plasma; design: time infinity, dose 10 mg/kg, route intravenous; settings: in vivo
[3] = Clearance in CYP2D6-humanized transgenic FVB/N mouse at 10 mg/kg, iv by LC-MS/MS analysis; assay type: ADME, organism-based; design: dose 10 mg/kg, route intravenous; settings: in vivo
Mus musculus [4] = test: Dose normalized AUC (0 to infinity) in wild-type FVB/N mouse at 2 mg/kg, iv by LC-MS/MS analysis; assay type: ADME, organism-based; design: dose 2 mg/kg, route intravenous; settings: in vivo
[5] = Tmax in wild-type FVB/N mouse at 2 mg/kg, ip by LC-MS/MS analysis; assay type: ADME, organism-based; design: dose 2 mg/kg, route intraperitoneal; settings: in vivo
In short: (§1)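 Male 8-week FVB/N wild-type or CYP2D6-humanized mice given 5-MeO-DMT oxalate in saline i.p. at 10 µL/g body weight. Serum sampled 0-180 min, N = 4 per time point, processed by acetonitrile protein precipitation with internal standard, quantified by LC-MS/MS. Tmax taken as observed from composite mean serum concentration-time data.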

Serum [6] = test: Drug recovery in wild-type FVB/N mouse serum by LC-MS/MS analysis; assay type: ADME, cell-free
Mus musculus [7] = test: Dose normalized AUC (0 to infinity) in wild-type FVB/N mouse at 10 mg/kg, iv by LC-MS/MS analysis; assay type: ADME, organism-based; design: dose 10 mg/kg, route intravenous; settings: in vivo
Mus musculus [8] = test: Dose normalized AUC (0 to infinity) in wild-type FVB/N mouse at 10 mg/kg, ip by LC-MS/MS analysis; assay type: ADME, organism-based; design: dose 10 mg/kg, route intraperitoneal; settings: in vivo
Mus musculus [9] = test: Dose normalized AUC (0 to infinity) in CYP2D6-humanized transgenic FVB/N mouse at 10 mg/kg, ip by LC-MS/MS analysis; assay type: ADME, organism-based; design: dose 10 mg/kg, route intraperitoneal; settings: in vivo
[10] = Volume of distribution at steady state in CYP2D6-humanized transgenic FVB/N mouse at 20 mg/kg, iv by LC-MS/MS analysis; assay type: ADME, organism-based; design: dose 20 mg/kg, route intravenous; settings: in vivo, read-out: Vdss
In short: (§2)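 Male 8-week FVB/N wild-type or CYP2D6-humanized mice (25-30 g) given 5-MeO-DMT oxalate in saline i.v. at 5 µL/g body weight. Serum collected 0-180 min, N = 3 per time point, proteins precipitated with ice-cold acetonitrile containing internal standard, LC-MS/MS. Noncompartmental analysis of composite mean data; t1/2 = 0.693/terminal slope; Vss = CL×AUMC/AUC, CL = dose/AUC0→∞.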

Mus musculus [11] = test: AUC (0 to infinity) in CYP2D6-humanized transgenic FVB/N mouse at 20 mg/kg, iv by LC-MS/MS analysis; assay type: ADME, organism-based, Plasma; design: time infinity, dose 20 mg/kg, route intravenous; settings: in vivo
[12] = Clearance in wild-type FVB/N mouse at 10 mg/kg, iv by LC-MS/MS analysis; assay type: ADME, organism-based; design: dose 10 mg/kg, route intravenous; settings: in vivo
[13] = Ratio of drug level in brain to serum in wild-type FVB/N mouse at 10 mg/kg, ip by LC-MS/MS analysis; assay type: ADME, organism-based; design: dose 10 mg/kg, route intraperitoneal
In short: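 Mice dosed i.p. with 5-MeO-DMT in saline and killed at 20, 30 or 60 min. Brain homogenized in ice-cold saline and extracted liquid-liquid; serum processed by acetonitrile precipitation. Both quantified by LC-MS/MS (brain range 4.1-3000 nM). Ratio is brain over serum concentration at the same time point.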

[14] = Bioavailability in wild-type FVB/N mouse at 20 mg/kg, ip by LC-MS/MS analysis; assay type: ADME, organism-based; settings: in vivo
[15] = Bioavailability in wild-type FVB/N mouse at 2 mg/kg, ip by LC-MS/MS analysis; assay type: ADME, organism-based; settings: in vivo
Mus musculus [16] = test: Dose normalized AUC (0 to infinity) in wild-type FVB/N mouse at 20 mg/kg, ip by LC-MS/MS analysis; assay type: ADME, organism-based; design: dose 20 mg/kg, route intraperitoneal; settings: in vivo
[17] = Volume of distribution at steady state in wild-type FVB/N mouse at 2 mg/kg, iv by LC-MS/MS analysis; assay type: ADME, organism-based; design: dose 2 mg/kg, route intravenous; settings: in vivo, read-out: Vdss; in short: as §2
Serum [18] = test: Drug uptake in CYP2D6-humanized transgenic FVB/N mouse serum by LC-MS/MS analysis; assay type: ADME, cell-free; settings: read-out: Drug uptake
Serum [19] = test: Drug uptake in wild-type FVB/N mouse serum by LC-MS/MS analysis; assay type: ADME, cell-free; settings: read-out: Drug uptake
[20] = Half life in wild-type FVB/N mouse at 10 mg/kg, iv by LC-MS/MS analysis; assay type: ADME, organism-based; design: dose 10 mg/kg, route intravenous; settings: in vivo
Mus musculus [21] = test: Dose normalized AUC (0 to infinity) in CYP2D6-humanized transgenic FVB/N mouse at 2 mg/kg, iv by LC-MS/MS analysis; assay type: ADME, organism-based; design: dose 2 mg/kg, route intravenous; settings: in vivo
[22] = Volume of distribution at steady state in CYP2D6-humanized transgenic FVB/N mouse at 10 mg/kg, iv by LC-MS/MS analysis; assay type: ADME, organism-based; design: dose 10 mg/kg, route intravenous; settings: in vivo, read-out: Vdss; in short: as §2
Mus musculus [23] = test: AUC (0 to infinity) in CYP2D6-humanized transgenic FVB/N mouse at 2 mg/kg, ip by LC-MS/MS analysis; assay type: ADME, organism-based, Plasma; design: time infinity, dose 2 mg/kg, route intraperitoneal; settings: in vivo
Mus musculus [24] = test: AUC (0 to infinity) in wild-type FVB/N mouse at 10 mg/kg, iv by LC-MS/MS analysis; assay type: ADME, organism-based, Plasma; design: dose 10 mg/kg, route intravenous, time infinity; settings: in vivo
Mus musculus [25] = test: Dose normalized AUC (0 to infinity) in wild-type FVB/N mouse at 20 mg/kg, iv by LC-MS/MS analysis; assay type: ADME, organism-based; design: dose 20 mg/kg, route intravenous; settings: in vivo
[26] = Bioavailability in CYP2D6-humanized transgenic FVB/N mouse at 10 mg/kg, ip by LC-MS/MS analysis; assay type: ADME, organism-based; settings: in vivo
Mus musculus [27] = test: Dose normalized AUC (0 to infinity) in CYP2D6-humanized transgenic FVB/N mouse at 10 mg/kg, iv by LC-MS/MS analysis; assay type: ADME, organism-based; design: dose 10 mg/kg, route intravenous; settings: in vivo
[28] = Half life in CYP2D6-humanized transgenic FVB/N mouse at 10 mg/kg, iv by LC-MS/MS analysis; assay type: ADME, organism-based; design: dose 10 mg/kg, route intravenous; settings: in vivo
Mus musculus [29] = test: AUC (0 to infinity) in CYP2D6-humanized transgenic FVB/N mouse at 2 mg/kg, iv by LC-MS/MS analysis; assay type: ADME, organism-based, Plasma; design: time infinity, dose 2 mg/kg, route intravenous; settings: in vivo
Mus musculus [30] = test: AUC (0 to infinity) in wild-type FVB/N mouse at 20 mg/kg, ip by LC-MS/MS analysis; assay type: ADME, organism-based, Plasma; design: time infinity, dose 20 mg/kg, route intraperitoneal; settings: in vivo
[31] = Cmax in wild-type FVB/N mouse at 20 mg/kg, ip by LC-MS/MS analysis; assay type: ADME, organism-based; design: dose 20 mg/kg, route intraperitoneal; settings: in vivo
Mus musculus [32] = test: AUC (0 to infinity) in CYP2D6-humanized transgenic FVB/N mouse at 10 mg/kg, ip by LC-MS/MS analysis; assay type: ADME, organism-based, Plasma; design: time infinity, dose 10 mg/kg, route intraperitoneal; settings: in vivo
Mus musculus [33] = test: Dose normalized AUC (0 to infinity) in CYP2D6-humanized transgenic FVB/N mouse at 20 mg/kg, ip by LC-MS/MS analysis; assay type: ADME, organism-based; design: dose 20 mg/kg, route intraperitoneal; settings: in vivo
[34] = Tmax in wild-type FVB/N mouse at 20 mg/kg, ip by LC-MS/MS analysis; assay type: ADME, organism-based; design: dose 20 mg/kg, route intraperitoneal; settings: in vivo; in short: as §1
Mus musculus [35] = test: Dose normalized AUC (0 to infinity) in wild-type FVB/N mouse at 2 mg/kg, ip by LC-MS/MS analysis; assay type: ADME, organism-based; design: dose 2 mg/kg, route intraperitoneal; settings: in vivo

COc1ccc2[nH]cc(CCN(C)C)c2c1.O=C(O)C(=O)O
half-life [1]: 8.4 min | AUC (Mus musculus [2]): 369 µmol·min/L | clearance [3]: 120 mL/min/kg | AUC/dose (Mus musculus [4]): 5.19 kg·min/L | Tmax [5]: 3 min | Drug recovery (Serum [6]): 62% | AUC/dose (Mus musculus [7]): 10.6 kg·min/L | AUC/dose (Mus musculus [8]): 5.03 kg·min/L | AUC/dose (Mus musculus [9]): 4.92 kg·min/L | Vd [10]: 2.18 L/kg | AUC (Mus musculus [11]): 866 µmol·min/L | clearance [12]: 94 mL/min/kg | Kp [13]: 1.8 | bioavailability [14]: 71% | bioavailability [15]: 52.2% | AUC/dose (Mus musculus [16]): 7.13 kg·min/L | Vd [17]: 2.27 L/kg | concentration (Serum [18]): 4.1 nM | concentration (Serum [19]): 4.1 nM | half-life [20]: 12 min | AUC/dose (Mus musculus [21]): 5.36 kg·min/L | Vd [22]: 1.68 L/kg | AUC (Mus musculus [23]): 20.9 µmol·min/L | AUC (Mus musculus [24]): 487 µmol·min/L | AUC/dose (Mus musculus [25]): 10 kg·min/L | bioavailability [26]: 61% | AUC/dose (Mus musculus [27]): 8.1 kg·min/L | half-life [28]: 12 min | AUC (Mus musculus [29]): 49.1 µmol·min/L | AUC (Mus musculus [30]): 654 µmol·min/L | Cmax [31]: 15800 nM | AUC (Mus musculus [32]): 225 µmol·min/L | AUC/dose (Mus musculus [33]): 6.2 kg·min/L | Tmax [34]: 5 min | AUC/dose (Mus musculus [35]): 2.71 kg·min/L
